The results in this text go back to ChEMBL document CHEMBL1140857 (Bioorg Med Chem, 2009).

Assay [1] concerns A-427. Kind of assay: Cytotoxicity against human A427 cells at 20 uM after 96 hrs by crystal violet staining relative to control. It counts as functional. In outline: (§1)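 Cell lines from DSMZ (German collection). Cells exposed to 20 µM test substance at 37 °C for 96 h; medium removed and adherent (living) cells stained with crystal violet. Growth given as % of untreated control; averages of two independent experiments.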

Assay [2] deals with RT-4. Kind of assay: Cytotoxicity against human RT4 cells at 20 uM after 96 hrs by crystal violet staining relative to control. It counts as functional. In outline: as §1
Assay [3] is described as follows: Cytotoxicity against human LCLC-103H cells at 20 uM after 96 hrs by crystal violet staining relative to control. It counts as functional. In outline: as §1
The nature of assay [4]: Displacement of [3H][…] from opioid sigma2 receptor in rat liver homogenate in presence of (+)-pentazocine. The format is tissue-based. Put shortly: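 Rat liver membranes (about 100 µg protein, 50 mM Tris pH 8.0) incubated 180 min at room temperature with six concentrations of test compound, 3 nM [3H]-ditolylguanidine (Kd 17.9 nM) and 500 nM (+)-pentazocine. […] IC50 by nonlinear regression, Ki by Cheng–Prusoff; triplicates, mean ± SEM of three experiments.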
For orientation: Displacement assays read how much labelled ligand stays bound in the presence of the test substance.

The target in assay [5] is Sigma non-opioid intracellular receptor 1 (Cavia porcellus, UniProt Q60492). Kind of assay: Displacement of [3H](+)-pentazocine from opioid sigma1 receptor in guinea pig brain homogenate. It counts as tissue-based. Put shortly:
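Non-specific binding with 10 µM unlabeled (+)-pentazocine. Filtration, scintillation counting; IC50 by nonlinear regression, Ki by Cheng–Prusoff; triplicates, mean ± SEM of three independent experiments.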

The test system of assay [6] is MCF7. Kind of assay: Cytotoxicity against human MCF7 cells after 96 hrs at 20 uM by crystal violet staining relative to control. The format is functional. Put shortly:
as §1

Assay [7] has as its system DAN-G. Kind of assay: Cytotoxicity against human DAN-G cells after 96 hrs at 20 uM by crystal violet staining relative to control. The format is functional. In outline:
as §1

The species named for assay [8] is Sus scrofa. Kind of assay: Displacement of [3H]MK-801 from NMDA receptor in pig brain cortex at 1 uM.
Assay [9] deals with A-427. Kind of assay: Cytotoxicity against human A427 cells after 96 hrs by crystal violet staining relative to control. It counts as functional, cell-based. The settings on record: A-427, 96 h. Put shortly:
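Crystal violet microtiter assay, 96 h exposure at 37 °C. Five serial dilutions from DMF stock solutions; concentrations giving T/C between 10% and 90% used, and IC50 calculated by least-squares analysis of dose–response curves.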

Assay [10] has as its system 5637. Kind of assay: Cytotoxicity against human 5637 cells at 20 uM after 96 hrs by crystal violet staining relative to control. The format is functional. Put shortly: as §1
Assay [11] addresses Sigma non-opioid intracellular receptor 1 (Cavia porcellus) (UniProt Q60492). Kind of assay: Displacement of [3H](+)-pentazocine from opioid sigma1 receptor in guinea pig brain homogenate at 1 uM. It counts as tissue-based. In outline:
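Guinea pig brain membranes (about 75 µg protein, 50 mM Tris pH 7.4) with 2 nM [3H]-(+)-pentazocine, 180 min at 37 °C. Test compound at 1 µM; inhibition of radioligand binding reported. Non-specific binding with 10 µM unlabeled (+)-pentazocine; filtration and scintillation counting.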

For assay [12], the species on record is Rattus norvegicus. Kind of assay: Displacement of [3H][…] from opioid sigma2 receptor in rat liver homogenate at 1 uM in presence of (+)-pentazocine. It counts as tissue-based. In outline: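 Rat liver membranes (about 100 µg protein, 50 mM Tris pH 8.0) with 3 nM [3H]-ditolylguanidine plus 500 nM (+)-pentazocine masking σ1, 180 min at room temperature. Test compound at 1 µM; inhibition of radioligand binding reported.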

Assay [13] can be described thus: Selectivity ratio of Ki for rat sigma2 receptor to Ki for guinea pig sigma1 receptor.

Sigma non-opioid intracellular receptor 1 (Cavia porcellus), sequence (Q60492 whole entry): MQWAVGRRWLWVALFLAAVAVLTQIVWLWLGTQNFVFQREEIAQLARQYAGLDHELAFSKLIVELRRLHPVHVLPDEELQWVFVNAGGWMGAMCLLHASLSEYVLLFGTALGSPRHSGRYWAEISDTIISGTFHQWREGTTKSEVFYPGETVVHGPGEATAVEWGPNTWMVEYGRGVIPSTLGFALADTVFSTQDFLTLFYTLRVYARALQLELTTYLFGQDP
Sigma non-opioid intracellular receptor 1, sequence (Q60492 whole entry): as above

What is called Ki is a dissociation constant, usually derived from enzyme kinetics or from competition with a known ligand. By IC50 is commonly meant the point on the concentration scale where inhibition reaches its midpoint. Low readings indicate inhibition by little substance, high ones a need for much substance. For the compound `C=CCN1C[C@@H]2[C@@H](OC)CC[C@H]1CN2Cc1ccc(OC)cc1`, the Activity in assay [1] was 45%; in assay [2], 89%; in assay [3], 99%; in assay [6], 80%; in assay [7], 95%; in assay [8], less than 25%. In addition, the Activity in assay [10] turned out to be 95%. In addition, the Ki in [4] is 2.1 µM; in assay [5], 3.5 µM. The compound also returned an IC50 in assay [9] of 16.4 µM.
Broadly, the inhibition is the drop in the measured response relative to a control, in per cent. Take `C=CCN1C[C@@H]2[C@@H](O)CC[C@H]1CN2Cc1ccc(OC)cc1OC`: the Activity in assay [1] is 79%; in [2], 103%; in assay [3] it was 103%; in [6], 84%; in [7] it was 87%; in [8] it was less than 25%. Moreover, the Activity in assay [10] is 100%. For the same compound, the inhibition in [11] is 0%; in [12] it was 6%.
With `C=CCN1C[C@H]2[C@H](O)CC[C@@H]1CN2Cc1ccc(OC)cc1OC`, the Activity in [1] is 87%; in assay [2], 109%; in assay [3] it was 103%; in assay [6], 102%; in [7], 91%; in assay [8], less than 25%. The compound also registered an Activity in assay [10] of 105%. The inhibition is 22% in assay [11] and 35% in assay [12].
As for `C=CCN1C[C@H]2[C@@H](O)CC[C@@H]1CN2Cc1ccc(OC)cc1`, the Ratio in [13] worked out at 4. The Activity in assay [1] is 90%; in assay [2], 107%; in [3] it was 111%; in assay [6], 99%; in assay [7], 100%; in assay [8], less than 25%. Also, in assay [10], the Activity worked out at 104%. Also, the Ki was 1.21 µM in assay [4] and 0.343 µM in assay [5].
For `C=CCN1C[C@@H]2[C@@H](OC)CC[C@H]1CN2Cc1ccc(OC)cc1OC`, the Activity in assay [1] is 36%; in [2] it was 68%; in assay [3] it was 78%; in assay [6], 84%; in assay [7], 101%; in assay [8], less than 25%. In assay [10], this compound came in with an Activity of 102%. The Ki in assay [4] was found to be 7.66 µM; in assay [5] it was 5.74 µM. In assay [9], the midpoint of inhibition, the IC50, lay at 27.1 µM.
For `C=CCN1C[C@@H]2CCC[C@H]1CN2Cc1ccc(OC)cc1`, the Ratio in assay [13] is 20. Further, the Activity in assay [1] is 42%; in [2] it was 65%; in assay [3], 91%; in [6], 65%; in assay [7], 92%; in assay [8], less than 25%. In addition, the Activity in assay [10] is recorded as 87%. For the same compound, the Ki was 0.203 µM in assay [4] and 0.011 µM in assay [5].
For the compound `C=CCN1C[C@H]2[C@H](OC)CC[C@@H]1CN2Cc1ccc(OC)cc1`, the Activity in [1] was 48%; in [2], 94%; in assay [3], 107%; in assay [6] it was 84%; in assay [7] it was 95%; in assay [8], less than 25%. This compound returned an Activity in assay [10] of 81%. Besides, the Ki came to 22.4 µM in assay [4] and 8.28 µM in assay [5]. The IC50 in [9] is 20.4 µM.
For the compound `C=CCN1C[C@H]2[C@@H](OC)CC[C@@H]1CN2Cc1ccc(OC)cc1OC`, the Activity in assay [1] is 49%; in assay [2], 87%; in assay [3], 98%; in assay [6] it was 79%; in [7], 84%; in assay [8] it was less than 25%. Also, the Activity in assay [10] came out at 63%. For the same compound, the Ki in assay [4] worked out at 13.5 µM. The inhibition in [11] is 37%. This compound had an IC50 in [9] of 18.9 µM.
